Assay outcomes (PubChem BioAssay)
The list is not random: actives were taken first. Their share in the collection is about 3.5%.
b-catenin transl: alters nuclear translocation of beta-catenin in HeLa cells; 190,000 compounds, 0.3% hits; immunofluorescence imaging; nuclear translocation activity, % at 5 µM;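 active = nuclear translocation activity above 50% at 5 µM, with a well cell count of 50 or more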;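 also: per-cell ratio of nuclear to cytoplasmic median beta-catenin stain intensity; plate controls were DMSO negative control for no effect and GSK-3 inhibitor IX positive control for full effect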
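System: Human HeLa cells, endogenous beta-catenin | Compound dosing: 5 µM primary, 0.02–20 µM confirmation | Timing: 24 h compound exposure at 37°C, 5% CO2 | Measured by: Fluorescence imaging of beta-catenin antibody stain plus DAPI | Read-out basis: % activation of per-cell nuclear versus cytoplasmic median beta-catenin signal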
Efa HMGR inh: E. faecalis class II HMG-CoA reductase inhibition. purified E. faecalis HMGR, NADPH absorbance 340 nm kinetic. inhibition, % at 10 µM. 190,000 compounds, 0.41% hits;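 active = inhibition above a set limit, the median over all tested compounds plus 3 SD, cut at about 9.5% in these data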;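 also: enzyme runs in reverse so mevalonate oxidation gives rising NADPH absorbance; 0% = complete reaction with DMSO and 100% = background rate lacking mevalonate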
RAM inhibit: yeast RAM network inhibition; S. cerevisiae dse1pr::URA3 reporter, 5-FOA growth OD615, 2 d; analog-sensitive cbk1-as2 kinase mutant strain; inhibition, % at 50 µM; AID 868; 190,000 compounds, 1.8% hits;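 active = inhibition above a set limit, 3 SD over mean compound inhibition, cut at about 8.4% in these data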;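 also: 0% = DMSO-only wells with no growth and 100% = 10 µM 1-NA-PP1 full growth; inhibition rescues growth on 5-FOA so higher OD means more RAM inhibition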
Yeast growth inh: reduces growth of yeast BB579 in restrictive medium; 140,000 compounds, 0.51% hits; S. cerevisiae BB579 growth, OD615, 48 h; AID 804; inhibition, % at 10 µM;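 active = inhibition above a set limit, 3 SD over the mean compound inhibition, cut at about 44% in these data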
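System: DeaD yeast strain BB579; buffer or medium: CSMM-D dextrose restrictive medium; technique: OD at 615 nm; schedule: 4 h cell preincubation, 48 h compound exposure, 30 °C humidified; doses: single 10 µM dose; controls: amphotericin B 10 µg/mL, positive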
MT stabilize HCS: microtubule stabilizers in HeLa cells; HeLa tubulin immunostaining HCS, 24 h; share of cells brighter than vehicle mean+2SD; % tubulin-high responders, % at 10 µM; 200,000 compounds, 0.83% hits;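 active = plate Z-score above 3 for both tubulin-high and condensed-nucleus cell shares, with cell loss under 80%, at 10 µM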;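 also: anti alpha tubulin signal scored within the nucleus-defined area of each cell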
Yeast lifespan up: extends the lifespan of yeast; S. cerevisiae growth with nicotinamide, OD615; deaD strain in restrictive glucose medium; inhibition of the nicotinamide effect, % at 10 µM; 130,000 compounds, 0.68% hits;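 active = inhibition above a set limit, placed 3 SD over the median of all compounds, cut at about 26% in these data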;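 also: 0% = nicotinamide-treated wells and 100% = cells grown without nicotinamide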
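Test system: DeaD-strain S. cerevisiae / Buffer or medium: restrictive glucose medium / Also added: nicotinamide 1.5 mM / Doses: one concentration, 10 µM, DMSO 0.25% / Schedule: 48 h at 30 °C / Signal: OD615 measurement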
Starred values were filed as active, the others as inactive; i = inactive; / = no result given.

SMILES | b-catenin transl | Efa HMGR inh | RAM inhibit | Yeast growth inh | MT stabilize HCS | Yeast lifespan up
CCCCCc1cc(=O)oc2c(C(CCN(CC)CC)c3ccc(N(C)C)cc3)c(OC)cc(OC)c12 (stereo not drawn) | 0 | / | / | / | / | /
Cc1cccc(NC(=O)c2cc([N+](=O)[O-])ccc2N2CCCCC2)n1 | 3 | 2 | -1 | / | 3 | /
O=S(=O)(c1cccs1)N1CN(Cc2cccs2)c2nc3ccccc3nc21 | -1 | 0 | 8.6* | -29 | 2 | 2
CC(CCCC(C)(C)O)NC(=O)c1ccc(OC2CCN(C(=O)C3CC3)CC2)cc1 (stereo not drawn) | 6 | 10* | -1 | / | 4 | /
COc1ccccc1-n1c(=O)oc2ccc(Cl)cc2c1=O | / | -4 | 3 | 53* | 4 | -15
Nc1c(-c2ccccc2)nc(Cl)nc1-c1ccccc1 | 3 | 0 | 2 | -16 | 2 | -5
CSc1ccccc1C(=O)NCC(c1ccco1)N1CCCCC1 (stereo not drawn) | -3 | 12* | 1 | / | 2 | /
Cc1cc(OCC(=O)OCC(=O)Nc2cc(C(F)(F)F)ccc2N2CCOCC2)ccc1Cl | -2 | 0 | 9.1* | -37 | 2 | -4
O=c1c(Cl)c(NCCCO)cnn1-c1nc2ccccc2[nH]1 | 0 | 2 | 0 | -28 | 3 | 81*
COc1ccc(C(=O)C23CC4CC(C2)CC(C(=O)c2ccc(OC)cc2)(C4)C3)cc1 | 4 | 0 | 9.1* | / | 2 | /
O=C(Nc1ccccc1C(=O)O)c1ccc(Br)c(S(=O)(=O)NCc2ccccc2)c1 | -1 | -1 | 11* | / | 3 | /
Oc1ccc2ccccc2c1/C=N/c1nc2c(s1)CCCC2 | -4 | -6 | 6 | -21 | 2 | 33*
CCCCSc1nc(O)c(C2OC(=O)c3c2ccc(OC)c3OC)c(=O)n1C (stereo not drawn) | -1 | 1 | 0 | -37 | 4 | 61*
Cc1c(C(=O)O)sc2nc(C)n(C)c(=O)c12 | / | 0 | -1 | -68 | 6 | 0
NC(=O)NOCc1ccccc1F | 0 | -5 | 0 | / | 4 | /
CCOC(=O)COc1ccc2ccccc2c1/C=C/[N+](=O)[O-] | -1 | 2 | 4 | -9 | 2 | 39*
C#CCn1cc(/C=N/NC(=O)c2cc3ccccc3o2)c2ccccc21 | 2 | -1 | 4 | -32 | 27* | -1
O=C(Nc1ccccc1-c1nnc(SCc2ccc(Cl)cc2Cl)o1)c1ccccc1 | / | 1 | 10* | -21 | 3 | -4
O=C(Nc1ccccc1)C1=C[C@@H](c2ccc(C(F)(F)F)cc2)C[C@@H](OCc2ccc(CO)cc2)O1 | 2 | -1 | 9.7* | / | 1 | /
COc1ccccc1NC(=O)c1cc2cc(Br)ccc2cc1O | 4 | / | / | / | / | /
O=C(COC(=O)c1ccccc1NS(=O)(=O)c1ccc(Cl)cc1)NCc1ccccc1 | -4 | -3 | 11* | -47 | 3 | 8
COC(=O)c1sc2ncccc2c1OCc1cccc(Cl)c1 | 0 | 1 | 9.6* | -27 | 1 | -17
COCC(=O)N1CCN(c2cccc(C(F)(F)F)c2)CC1 | -1 | -5 | 0 | / | 2 | /
Cc1cc(C)n(C(=O)CNC(=O)Cc2ccccc2)n1 | -7 | 2 | 0 | 11 | 2 | -15
Cc1cccc(COCC(Cc2ccccc2)N2CCN(C(=O)c3ccc(Cl)c(Cl)c3)CCC2=O)c1 (stereo not drawn) | / | -5 | 10* | -35 | 3 | 16
SMILES | b-catenin transl | Efa HMGR inh | RAM inhibit | Yeast growth inh | MT stabilize HCS | Yeast lifespan up
COc1ccc(-c2cn[nH]c2-c2ccc(OCc3ccccc3)cc2O)cc1OC | 0 | / | / | / | / | /
O=C(NNS(=O)(=O)c1ccc(C(F)(F)F)cc1)c1cnn(-c2ccccc2)c1C(F)(F)F | -1 | / | / | / | / | /
CCN=C1S/C(=C\c2ccc(O)c(OCC)c2)C(=O)N1CC | 10 | -2 | 2 | -62 | 6 | -1
CC(=O)N1CCN(c2ccccc2NC(=O)COc2ccc(Br)cc2)CC1 | / | 13* | 4 | -16 | 2 | -23
O=C(Nc1ccc(F)cc1F)c1sccc1SCc1cccc(C(F)(F)F)c1 | / | -4 | 2 | -28 | 2 | -4
Cc1ccc(Cn2c(C)cc3c(c2=O)C(c2cccs2)C(C#N)=C(N)O3)cc1 (stereo not drawn) | / | -7 | 8.7* | -42 | 3 | -4
CCc1ccc(OCC(=O)Nc2ccc(N3CCN(S(C)(=O)=O)CC3)cc2)cc1 | 0 | -1 | 2 | / | 1 | /
COC(=O)C1=C(Nc2ccc(C)cc2)C=C(C)C(C(=O)OC)C1c1cccc(OC)c1 (stereo not drawn) | 57* | -1 | 2 | -18 | 18 | /
COc1ccc(-c2nnc(SCC(=O)Nc3ncc(C)s3)n2-c2ccccc2)cc1OC | 32 | -2 | 2 | -40 | 58* | -5
CN1CCOC(=O)/C1=N/Nc1cc(Cl)ccc1Cl | 0 | -3 | 4 | / | 3 | /
CCCOc1ccc(Cn2c(=O)oc3ccc(C)cc32)cc1OC | -2 | -11 | 8.6* | -37 | 3 | /
Cc1cc(=O)oc2cc(OCC(=O)OCC(=O)Nc3c(C)n(C)n(-c4ccccc4)c3=O)ccc12 | -2 | 1 | 2 | / | 2 | /
COC(=O)CCSC(=S)N1CCOCC1 | 0 | / | / | / | / | /
Cc1cccc(-n2ncc3c(NCc4ccccc4)ncnc32)c1 | -1 | -5 | 4 | -26 | 6 | -8
NNC(=O)c1ccc(COc2cccc3ccccc23)o1 | 2 | / | / | / | / | /
Cc1ccccc1C(C(=O)NC1CCCC1)N(C(=O)Cc1cccs1)c1ccc2c(c1)OCCO2 (stereo not drawn) | -2 | -7 | 3 | -52 | 3 | -9
CCOC(=O)c1c(NC(=O)COC)sc(C)c1C | -1 | -5 | 1 | -28 | 4 | /
CCc1ccc(NC(=O)CSc2nc(NS(=O)(=O)c3ccccc3)cc(=O)[nH]2)cc1 | 0 | 10* | 2 | / | / | /
O=c1c2ccccc2c(C=Nc2ccc(S(=O)(=O)N3CCCCC3)cc2)c(O)n1-c1ccc(Cl)cn1 | -3 | 1 | 5 | -50 | 1 | 20
CC(=O)N(c1ccc2oc(=O)sc2c1)S(=O)(=O)c1ccccc1 | -2 | -3 | 1 | -19 | 4 | -4
O=C(COc1ccccc1C(=O)c1cnn(-c2ccccc2)c1)Nc1ccc2ccccc2c1 | -2 | 1 | 6 | -21 | 8 | -8
O=C(Nc1ccccc1-c1nc2ccccc2[nH]1)c1ccc(S(=O)(=O)N2CCCCC2)cc1 | -1 | 2 | 4 | -29 | i | 42*
CCCCCCN1CC(C(=O)OCC)C(=O)C1=O (stereo not drawn) | -2 | -6 | -1 | -4 | 2 | 50*
CC(NC(=O)c1ccc(OC2CCN(S(=O)(=O)N(C)C)CC2)cc1)C1CC1 (stereo not drawn) | 2 | -2 | 0 | / | 1 | /
